Laboratory results as given in PMC3159713 (Bioorganic & medicinal chemistry letters, 2011).

What was measured:
[1] = target: Norwalk virus 3C protease (Norovirus, UniProt Q83883); experiment: Recombinant NV protease fluorogenic; type: biochemical; settings: for IC50 column: designated inactive (percent inhibition < 25): incubated with the enzyme for 30 minutes at an [I]/[S] ratio of 25
murine norovirus (MNV) = experiment: Murine norovirus replication in RAW267.4 cells; type: cell-based, murine norovirus-1 (MNV-1); settings: MNV-1 at MOI of 2, TCID50 assay
[2] = test system: Norwalk norovirus (NV replicon-harboring HG23 cells); experiment: Cell-based NV replicon system; parameters: species or system Norwalk virus; settings: NV genome levels at 24 hr post-treatment
How it was run: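 Norwalk virus replicon-harbouring HG23 cells, 1 day old and 80-90% confluent, were treated with the test compound from 0 (mock-DMSO) to 320 μM. NV genome was measured by qRT-PCR. ED50 was determined from NV genome levels at 24 hr post-treatment.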

HG23 cells = experiment: Cell cytotoxicity assay kit in HG23 cells; type: cell-based; settings: 48 hr of treatment

Chain of Norwalk virus 3C protease (Q83883 1101-1281): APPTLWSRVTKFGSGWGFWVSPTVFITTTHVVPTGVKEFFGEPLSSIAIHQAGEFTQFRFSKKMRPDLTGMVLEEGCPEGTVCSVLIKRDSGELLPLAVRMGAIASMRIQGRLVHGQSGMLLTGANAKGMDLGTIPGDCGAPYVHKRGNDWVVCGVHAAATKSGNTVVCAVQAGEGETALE

| SMILES | IC50 column: designated inactive (percent inhibition < 25) [1] | Inhibition of Norwalk virus 3C protease (in words) [1] | ED50, replication of murine norovirus (MNV) (murine norovirus (MNV)) [µM] | ED50 (effective dose that inhibits 50% of norovirus replication) [2] [µM] | TD50 (median toxic dose) (HG23 cells) [µM] |
| --- | --- | --- | --- | --- | --- |
| CC(C)C[C@H](NC(=O)OCc1ccccc1)C(=O)N[C@H](C=O)CC1CCNC1=O (some centres unmarked) [Compound 4] |  | dose-dependent inhibition | 5.5 | 2.1 | > 320 |
| CC(C)C[C@H](NC(=O)CNC(=O)OCc1ccccc1)C(=O)N[C@H](C=O)CC1CCNC1=O (some centres unmarked) [Compound 5] |  |  | 20.3 | 7.8 | > 320 |
| CC(C)C[C@H](NC(=O)OCc1ccccc1)C(=O)N[C@H](CO)CC1CCNC1=O (some centres unmarked) [Compound 3] | Inactive ^a |  |  |  |  |
| CCCC[C@H](NC(=O)CNC(=O)OCc1ccccc1)C(=O)N[C@H](C=O)CC1CCNC1=O (some centres unmarked) [Compound 7] |  | sub-micromolar inhibitor |  |  |  |

Now from value to compound, other results behind:

| IC50 column: designated inactive (percent inhibition < 25) [1] | Inhibition of Norwalk virus 3C protease (in words) [1] | SMILES | ED50, replication of murine norovirus (MNV) (murine norovirus (MNV)) [µM] | ED50 (effective dose that inhibits 50% of norovirus replication) [2] [µM] | TD50 (median toxic dose) (HG23 cells) [µM] |
| --- | --- | --- | --- | --- | --- |
| Inactive ^a |  | O=C[C@H](CC1CCNC1=O)NC(=O)[C@H](Cc1ccccc1)NC(=O)N1CCOCC1 (some centres unmarked) [Compound 2] |  |  |  |
| Inactive ^a |  | CCCC[C@H](NC(=O)CNC(=O)OCc1ccccc1)C(=O)N[C@H](CO)CC1CCNC1=O (some centres unmarked) [Compound 8] |  |  |  |
| Inactive ^a | devoid of inhibitory activity | CC(C)C[C@H](NC(=O)OCc1ccccc1)C(=O)N[C@@H](CC1CCNC1=O)C(=O)C(=O)NC(C)C (some centres unmarked) [Compound 10] |  |  |  |
| Inactive ^a |  | CC(C)C[C@H](NC(=O)CNC(=O)OCc1ccccc1)C(=O)N[C@H](CO)CC1CCNC1=O (some centres unmarked) [Compound 6] |  |  |  |
